Source: ChEMBL document CHEMBL2029222, “Synthesis and biological evaluation of a class of 5-benzylidene-2-phenyl-thiazolinones as potent 5-lipoxygenase inhibitors” (Bioorg Med Chem, 2012)

Tests used:
[1] = molecular target: T1, Polyunsaturated fatty acid 5-lipoxygenase (Homo sapiens) (UniProt P09917); assay: Inhibition of 5-lipoxygenase in human polynuclear leukocytes assessed as residual activity at 1 uM preincubated for 15 mins measured after 10 mins by HPLC analysis relative to control; assay type: cell-based
T1 sequence (whole entry): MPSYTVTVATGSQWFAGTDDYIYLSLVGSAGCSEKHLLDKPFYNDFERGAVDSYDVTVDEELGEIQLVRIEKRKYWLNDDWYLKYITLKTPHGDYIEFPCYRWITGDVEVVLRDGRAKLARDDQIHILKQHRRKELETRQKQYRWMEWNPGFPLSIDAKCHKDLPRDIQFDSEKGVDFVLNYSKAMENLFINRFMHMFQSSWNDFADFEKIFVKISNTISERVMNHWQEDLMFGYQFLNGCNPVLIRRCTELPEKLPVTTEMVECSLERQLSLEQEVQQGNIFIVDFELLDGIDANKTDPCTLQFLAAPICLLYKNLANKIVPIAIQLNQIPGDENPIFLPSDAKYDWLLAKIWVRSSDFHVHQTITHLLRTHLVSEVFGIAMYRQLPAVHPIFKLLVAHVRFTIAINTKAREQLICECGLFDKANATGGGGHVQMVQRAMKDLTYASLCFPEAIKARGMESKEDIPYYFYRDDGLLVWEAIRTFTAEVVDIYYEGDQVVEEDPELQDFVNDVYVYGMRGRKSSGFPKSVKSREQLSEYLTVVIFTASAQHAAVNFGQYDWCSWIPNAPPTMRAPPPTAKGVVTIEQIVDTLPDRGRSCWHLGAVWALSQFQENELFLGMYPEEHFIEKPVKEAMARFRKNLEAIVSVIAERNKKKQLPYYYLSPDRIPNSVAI
Procedure, shortened: (§1)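 Freshly isolated human PMNL (5 × 10^6 per mL PBS pH 7.4, 1 mg/mL glucose, 1 mM CaCl2) preincubated with compounds 15 min at 37 °C, then stimulated with A23187 (2.5 µM) plus AA (20 µM) for 10 min. Methanol stop, PGB1 internal standard; LTB4, all-trans isomers and 5-H(P)ETE per 10^6 cells by HPLC. n≥3, mean ± SE.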

[2] = molecular target: T1, Polyunsaturated fatty acid 5-lipoxygenase (Homo sapiens); assay: Inhibition of 5-lipoxygenase in cell free S100 freshly isolated human PMNL cells assessed as assessed as residual activity at 10 uM preincubated for 15 mins measured after 10 mins by HPLC analysis relative to control
Procedure, shortened: (§2)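 Human donor PMNL in PBS with 1 mM EDTA plus protease inhibitors, sonicated, spun 100,000g 70 min at 4 °C. S100 equivalent to 7.5 × 10^6 cells in PBS pH 7.4, 1 mM EDTA, 1 mM ATP; compound or DMSO 15 min at 4 °C, then 20 µM AA plus 2 mM CaCl2, 10 min at 37 °C. Methanol stop; products by HPLC; n≥3, mean ± SE.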

U-937 [3] = assay: Cytotoxicity against human U937 cells assessed as cell viability after 48 hrs by WST-1 assay; assay type: cell-based; conditions: U-937, 48 h
Procedure, shortened: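 U937 cells (10^4 per well, RPMI with 10% FCS, 37 °C, 5% CO2) treated with increasing compound concentrations for 48 h in 10% FCS; mitochondrial metabolic activity read by WST-1 kit protocol. IC50 for viability loss; at least three experiments, mean ± SE.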

U-937 [4] = assay: Cytotoxicity against human U937 cells assessed as LDH leakage at 30 uM after 48 hrs by microplate reader assay relative to control; assay type: cell-based; conditions: u-937, 48 h
[5] = molecular target: T1, Polyunsaturated fatty acid 5-lipoxygenase (Homo sapiens); assay: Inhibition of 5-lipoxygenase in human polynuclear leukocytes assessed as residual activity at 10 uM preincubated for 15 mins measured after 10 mins by HPLC analysis relative to control; assay type: cell-based; procedure, shortened: as §1
[6] = molecular target: T2, Polyunsaturated fatty acid 5-lipoxygenase (Homo sapiens, UniProt P09917); assay: Inhibition of 5-lipoxygenase in human polynuclear leukocytes assessed as inhibition of A23187-stimulated 5-LO product formation preincubated for 15 mins measured after 10 mins by HPLC analysis; assay type: cell-based
T2 sequence (P09917 whole entry): T1 sequence (whole entry)

[7] = molecular target: T2, Polyunsaturated fatty acid 5-lipoxygenase; assay: Inhibition of 5-lipoxygenase in cell free S100 freshly isolated human PMNL cells assessed as inhibition of 5-LO product formation preincubated for 15 mins measured after 10 mins by HPLC analysis
[8] = molecular target: T1, Polyunsaturated fatty acid 5-lipoxygenase (Homo sapiens); assay: Inhibition of 5-lipoxygenase in cell free S100 freshly isolated human PMNL cells assessed as assessed as residual activity at 1 uM preincubated for 15 mins measured after 10 mins by HPLC analysis relative to control; procedure, shortened: as §2

## COc1ccc(/C=C2\SC(c3ccc(OC)cc3)=NC2=O)cc1
[1]
  Activity: 21.4%
[2]
  Activity: 38.8%

## COc1ccc(/C=C2\SC(c3ccc(C)cc3)=NC2=O)cc1
U-937 [3]
  IC50: > 30 µM
U-937 [4]
  Activity: 2.7%

## COc1ccc(C2=NC(=O)/C(=C/c3ccc(C)cc3)S2)cc1
U-937 [3]
  IC50: > 30 µM
U-937 [4]
  Activity: 15.8%

## CCCOc1ccc(/C=C2\SC(c3ccc(Cl)cc3)=NC2=O)cc1
U-937 [3]
  IC50: 21.1 µM
U-937 [4]
  Activity: 48.9%

## COc1ccc(C2=NC(=O)/C(=C/c3cc4ccccc4[nH]3)S2)cc1
[2]
  Activity: 21.4%
[5]
  Activity: 20.5%
[6]
  IC50: 0.67 µM
[7]
  IC50: 0.57 µM

## COc1ccc(/C=C2\SC(c3ccc(N)cc3)=NC2=O)cc1
[1]
  Activity: 72.9%
[8]
  Activity: 37.2%

## CC(=O)N(O)C/C=C/c1cccc(Oc2ccccc2)c1
[2]
  Activity: < 10%
[5]
  Activity: < 10%
U-937 [3]
  IC50: > 30 µM
U-937 [4]
  Activity: 0.8%

## COc1ccc(/C=C2\SC(c3cccc(NC(=O)C45CC6CC(CC(C6)C4)C5)c3)=NC2=O)cc1
U-937 [3]
  IC50: > 30 µM
U-937 [4]
  Activity: 8.4%

## COc1ccc(/C=C2\SC(c3ccc(Cl)cc3)=NC2=O)c2ccccc12
U-937 [3]
  IC50: > 30 µM
U-937 [4]
  Activity: 12.2%

## COc1ccc(/C=C2\SC(c3ccc4ccccc4c3)=NC2=O)cc1
U-937 [3]
  IC50: > 30 µM
U-937 [4]
  Activity: 4.1%

## COc1ccc(/C(C)=C2\SC(c3ccc(C)cc3)=NC2=O)cc1
U-937 [3]
  IC50: 12.1 µM
U-937 [4]
  Activity: 106%

## O=C1N=C(c2ccc(Cl)cc2)S/C1=C\c1ccc(Oc2ccccc2)cc1
U-937 [3]
  IC50: > 30 µM
U-937 [4]
  Activity: 12%
